This note sets out measurements from ChEMBL document CHEMBL1147268, “New triterpene glycosides from the stems of Anomospermum grandifolium” (2003).

By MIC is commonly meant the smallest concentration in the dilution series that meets the test's criterion for growth inhibition. Read a high MIC as a less susceptible organism.

The structures appear in SMILES notation. Converted amounts (≈) assume the structure as drawn. The source made the active and inactive calls.

Experiment [1] deals with Enterococcus faecalis. The experiment is described as follows: Antibacterial activity against Enterococcus faecalis ATCC 29212 at 250 ug/mL after 18 hrs by broth microdilution method. It counts as functional, organism-based. The method in brief:
(§1)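 Broth microdilution in Mueller Hinton broth in 96-well plates, run in duplicate following NCCLS guidance. Pure compounds were tested at dilution intervals up to a top concentration of 120 or 250 µg/mL. Plates were incubated 18 h at 37 °C and read from below with a reflective viewer. DMSO served as blank control and ampicillin as positive control.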

The subject of experiment [2] is Staphylococcus aureus. The experiment is described as follows: Antibacterial activity against Staphylococcus aureus ATCC 25923 at 250 ug/mL after 18 hrs by broth microdilution method. It counts as functional, organism-based. Summed up: as §1
Experiment [3] has as its system Escherichia coli. The experiment is described as follows: Antibacterial activity against Escherichia coli ATCC 25922 at 250 ug/mL after 18 hrs by broth microdilution method. The format is functional, organism-based. Summed up:
as §1
(In general: Broth dilution looks for growth in wells or tubes with falling amounts of substance.)

Experiment [4] concerns Pseudomonas aeruginosa. The experiment is described as follows: Antibacterial activity against Pseudomonas aeruginosa ATCC 27853 at 250 ug/mL after 18 hrs by broth microdilution method. It counts as functional, organism-based. The method in brief: as §1
Experiment [5] concerns Candida albicans. The experiment is described as follows: Antifungal activity against Candida albicans ATCC 3153 after 18 hrs by broth microdilution method. The format is functional. Particulars: ATCC 3153, 18 h. Summed up:
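Candida albicans ATCC 3153 was tested by broth microdilution in Sabouraud broth in 96-well plates, in duplicate, per NCCLS. Pure compounds were tested at varied dilution intervals. Plates were incubated 18 h at 37 °C and read from below with a reflective viewer. MIC was taken from the growth end point. DMSO served as blank control and ketoconazole as positive control.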

The test system of experiment [6] is Enterococcus faecalis. The experiment is described as follows: Antibacterial activity against Enterococcus faecalis ATCC 29212 at 120 ug/mL after 18 hrs by broth microdilution method. The format is functional, organism-based. The method in brief:
as §1

The subject of experiment [7] is Staphylococcus aureus. The experiment can be described thus: Antibacterial activity against Staphylococcus aureus ATCC 25923 at 120 ug/mL after 18 hrs by broth microdilution method. It counts as functional, organism-based. Summed up:
as §1

The test system of experiment [8] is Escherichia coli. The experiment can be described thus: Antibacterial activity against Escherichia coli ATCC 25922 at 120 ug/mL after 18 hrs by broth microdilution method. The format is functional, organism-based. The method in brief:
as §1

In experiment [9] the test system is Pseudomonas aeruginosa. The experiment can be described thus: Antibacterial activity against Pseudomonas aeruginosa ATCC 27853 at 120 ug/mL after 18 hrs by broth microdilution method. The format is functional, organism-based. The method in brief:
as §1

Regarding `CC(C)=C[C@H]1C[C@](C)(O)[C@@H]2[C@H]3CC[C@@H]4[C@@]5(C)CC[C@H](O[C@@H]6OC[C@H](O)[C@H](O[C@@H]7O[C@H](CO[C@@H]8O[C@H](CO)[C@@H](O)[C@H](O)[C@H]8O)[C@@H](O)[C@H](O)[C@H]7O)[C@H]6O[C@@H]6O[C@@H](CO)[C@H](O)[C@H]6O)C(C)(C)[C@@H]5CC[C@@]4(C)[C@@]34CO[C@@]2(C4)O1`, the outcome in [1], in experiment [2], in experiment [3] and in [4] was inactive. The compound further had an MIC in [5] of 250 µg/mL (≈ 236 µM).
As to `CC(C)=C[C@H]1C[C@](C)(O)[C@@H]2[C@H]3CC[C@@H]4[C@@]5(C)CC[C@H](O[C@@H]6OC[C@H](O)[C@H](O[C@@H]7O[C@H](CO)[C@@H](O)[C@H](O)[C@H]7O)[C@H]6O[C@@H]6O[C@@H](CO)[C@H](O)[C@H]6O)C(C)(C)[C@@H]5CC[C@@]4(C)[C@@]34CO[C@@]2(C4)O1`, the outcome in experiment [6], in [7], in [8] and in experiment [9] was inactive.
`CC(=O)N1CCN(c2ccc(OCC3COC(Cn4ccnc4)(c4ccc(Cl)cc4Cl)O3)cc2)CC1` (stereo not given) [KETOCONAZOLE]: in experiment [5], the MIC was determined as 0.1 µg/mL (≈ 0.188 µM).
